{"data": "Measurements of several laboratories", "MET": "Hepatocyte growth factor receptor (MET, Homo sapiens, UniProt P08581)", "MET M1250T": "Hepatocyte growth factor receptor (MET, Homo sapiens, UniProt P08581, M1250T)", "MET Y1235D": "Hepatocyte growth factor receptor (MET, Homo sapiens, UniProt P08581, Y1235D)", "note": "Protocols differ between the studies behind these lines."}
{"Compound": "c1cnn2ncc(-c3ccnc(N4CCC45COC5)n3)c2c1", "target": "MET", "test": "binding", "setting": "1 µM", "remaining binding": "83%"}
{"Compound": "CC(C)(C)c1ccc(-c2nc(CBr)nn2-c2cccc(O)c2)cc1", "target": "MET", "test": "cell-free assay, competition with immobilised ligand", "setting": "10 µM", "remaining binding": "83%"}
{"Compound": "CCC(=N\\O)/C(C)=C/c1ccc(F)cc1", "target": "MET", "test": "cell-free assay, competition with immobilised ligand", "setting": "1 µM", "remaining binding": "88%"}
{"Compound": "COc1cnc(Nc2cccc(S(N)(=O)=O)c2)nc1N1CCN(c2ccccc2)C(=O)C1", "target": "MET M1250T", "test": "binding, competition with immobilised ligand", "setting": "1 µM", "remaining binding": "98%"}
{"Compound": "Nc1ncc2c(n1)-c1c([nH]c3ccc(C#CC4CC4)cc13)CCCC2", "target": "MET", "test": "binding, competition with immobilised ligand", "setting": "1 µM", "remaining binding": "100%"}
{"Compound": "CN1CCN(c2ccc(Nc3nccc(-c4ccccc4)n3)cc2C(F)(F)F)CC1", "target": "MET Y1235D", "test": "binding", "setting": "10 µM", "remaining binding": "21%"}
{"Compound": "N#Cc1ccccc1CSc1nnc2c(n1)[nH]c1ccccc12", "target": "MET", "test": "binding, competition with immobilised ligand", "setting": "10 µM", "remaining binding": "87%"}
{"Compound": "Cc1c(C(=O)O)cc(-c2ccc(C3CCNCC3)cc2)c2ccc(-c3ccc(C(F)(F)F)cc3)cc12", "target": "MET", "test": "cell-free assay, competition with immobilised ligand", "setting": "1 µM", "remaining binding": "100%"}
{"Compound": "O=C(c1ccc(Nc2ncc(Cl)c(-c3cc4ccccc4s3)n2)cc1)N1CCC(N2CCCC2)CC1", "target": "MET Y1235D", "test": "binding, competition with immobilised ligand", "setting": "1 µM", "remaining binding": "44%"}
{"Compound": "c1cncc(-c2cccc(Nc3nccc(NC4CCCCC4)n3)c2)c1", "target": "MET M1250T", "test": "binding, competition with immobilised ligand", "setting": "10 µM", "remaining binding": "29%"}
{"Compound": "O=C(Nc1c[nH]nc1C(=O)NC1CCNCC1)c1cc(F)cc(F)c1", "target": "MET", "test": "binding, competition with immobilised ligand", "setting": "1 µM", "remaining binding": "94%"}
{"Compound": "CC1=C(C#N)C(c2ccc3c(c2)c(NC(=O)c2ccccc2C)nn3C)C(C#N)=C(C)N1", "target": "MET", "test": "cell-free assay, competition with immobilised ligand", "setting": "1 µM", "remaining binding": "24%"}
{"Compound": "F[C@@H]1CCN(c2nccc(-c3cnn4ncccc34)n2)C1", "target": "MET Y1235D", "test": "binding", "setting": "1 µM", "remaining binding": "100%"}
{"Compound": "CN(C)C(=O)Cn1cc(-c2nc(C3(c4ccc(-c5cnc(N)nc5)cc4)CC3)no2)cn1", "target": "MET Y1235D", "test": "cell-free assay, competition with immobilised ligand", "setting": "1 µM", "remaining binding": "98%"}
{"Compound": "CNC(=O)[C@@H]1CC[C@@H](n2c(-c3ccc4cnccc4c3)nc3ccc(C(=O)NCc4cccc(C(N)=O)c4)cc32)C1", "target": "MET", "test": "binding, competition with immobilised ligand", "setting": "1 µM", "remaining binding": "98%"}
{"Compound": "COc1ncc2cc3ccccc3nc2c1C#N", "target": "MET", "test": "cell-free assay, competition with immobilised ligand", "setting": "5 µM", "remaining binding": "91%"}
{"Compound": "Cc1cnc(Nc2ccc(C(=O)N3CCC(N4CCCC4)CC3)cc2)nc1-c1cc2ccccc2s1", "target": "MET Y1235D", "test": "binding, competition with immobilised ligand", "setting": "1 µM", "remaining binding": "72%"}
{"Compound": "O=C(NCC1CCOCC1)c1n[nH]cc1NC(=O)c1c(F)cccc1F", "target": "MET", "test": "binding, competition with immobilised ligand", "setting": "1 µM", "remaining binding": "100%"}
{"Compound": "COc1cnc(Nc2cccc(S(N)(=O)=O)c2)nc1N1CCN(c2ccccc2)CC1", "target": "MET M1250T", "test": "binding, competition with immobilised ligand", "setting": "1 µM", "remaining binding": "74%"}
{"Compound": "CC(=O)N1CCC(c2ccc(C(=O)NC3=NCCN3)cc2C(F)(F)F)CC1", "target": "MET Y1235D", "test": "cell-free assay, competition with immobilised ligand", "setting": "1 µM", "remaining binding": "100%"}
{"Compound": "C[C@@H]1CCN(c2nccc(-c3cnn4ncccc34)n2)C1", "target": "MET M1250T", "test": "binding", "setting": "1 µM", "remaining binding": "98%"}
{"Compound": "O=C(c1ccc(Nc2nccc(-c3cc4ccccc4s3)n2)cc1)N1CCC(N2CCCC2)CC1", "target": "MET M1250T", "test": "binding, competition with immobilised ligand", "setting": "1 µM", "remaining binding": "68%"}
{"Compound": "CCS(=O)(=O)c1cc2cc(C[C@](O)(CC(C)(C)c3ccc(F)cc3C(N)=O)C(F)(F)F)[nH]c2cn1", "target": "MET", "test": "cell-free assay, competition with immobilised ligand", "setting": "1 µM", "remaining binding": "98%"}
{"Compound": "O=C(c1ccc(Nc2ncc(Cl)c(-c3ccc(Cl)s3)n2)cc1)N1CCC(N2CCCC2)CC1", "target": "MET", "test": "binding, competition with immobilised ligand", "setting": "1 µM", "remaining binding": "6.9%"}
{"Compound": "N[C@@H]1CCN(c2nccc(-c3cnn4ncccc34)n2)C1", "target": "MET M1250T", "test": "binding", "setting": "1 µM", "remaining binding": "100%"}
{"Compound": "CN(C)C(=O)Cn1cc(-c2nc([C@@](C)(c3ccc(-c4cnc(N)nc4)cc3)C3CC3)no2)cn1", "target": "MET Y1235D", "test": "cell-free assay, competition with immobilised ligand", "setting": "1 µM", "remaining binding": "96%"}
{"Compound": "CN(C)c1ncc(F)c(-c2cnn3ncccc23)n1", "target": "MET", "test": "binding", "setting": "1 µM", "remaining binding": "97%"}
{"Compound": "O=C(NCCCN1CCOCC1)c1ccc(Nc2nccc(-c3cc4ccccc4s3)n2)cc1", "target": "MET M1250T", "test": "binding, competition with immobilised ligand", "setting": "1 µM", "remaining binding": "69%"}
{"Compound": "CN(c1nccc(-c2cnn3ncccc23)n1)C1CC1", "target": "MET M1250T", "test": "binding", "setting": "1 µM", "remaining binding": "100%"}
{"Compound": "CNC(=O)Nc1ccc2c(c1)CC[C@@]21OC(=O)N(CC(=O)N(Cc2ccc(F)cc2)[C@@H](C)C(F)(F)F)C1=O", "target": "MET Y1235D", "test": "cell-free assay, competition with immobilised ligand", "setting": "1 µM", "remaining binding": "81%"}
{"Compound": "Cc1cnn2ncc(-c3ccnc(N(C)C)n3)c2c1", "target": "MET M1250T", "test": "binding", "setting": "1 µM", "remaining binding": "61%"}
{"Compound": "CCN1CCN(Cc2ccc(C(=O)Nc3ccc(C)c(Oc4ccc5c(c4)CC(=O)N5)c3)cc2C(F)(F)F)CC1", "target": "MET M1250T", "test": "binding, competition with immobilised ligand", "setting": "1 µM", "remaining binding": "100%"}
{"Compound": "CN(C)c1nccc(-c2cnn3ncccc23)n1", "target": "MET M1250T", "test": "binding", "setting": "1 µM", "remaining binding": "100%"}
{"Compound": "O=C(NCCCN1CCOCC1)c1ccc(Nc2ncc(Cl)c(-c3ccc(Cl)s3)n2)cc1", "target": "MET", "test": "binding, competition with immobilised ligand", "setting": "1 µM", "remaining binding": "37%"}
